Results as given in ChEMBL document CHEMBL4316638, “Bioactive Meroterpenoids and Isocoumarins from the Mangrove-Derived Fungus Penicillium sp. TGM112” (J Nat Prod, 2019).
Activity calls are given as the source filed them.

Tests used:
HepG2 = assay: Cytotoxicity against human HepG2 cells measured after 7 days by MTT assay; format: functional, cell-based
Vibrio parahaemolyticus = assay: Antibacterial activity against Vibrio parahaemolyticus ATCC 17802 by microplate assay; format: functional, organism-based
Staphylococcus aureus [1] = assay: Antibacterial activity against methicillin-resistant Staphylococcus aureus ATCC 33591 by microplate assay; format: functional, organism-based
Method in brief: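 MRSA (ATCC 33591) was one strain in a panel of six pathogenic bacteria: four general and two marine Vibrio. Assayed by the microplate method, with ciprofloxacin as positive control.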

A549 = assay: Cytotoxicity against human A549 cells measured after 7 days by MTT assay; format: functional, cell-based
Vibrio alginolyticus = assay: Antibacterial activity against Vibrio alginolyticus ATCC 17749 by microplate assay; format: functional, organism-based; details: NBRC 15630 = ATCC 17749
Bacillus cereus = assay: Antibacterial activity against Bacillus cereus ATCC 11778 by microplate assay; format: functional, organism-based
RAW264.7 = assay: Inhibition of LPS-induced nitric oxide production in mouse RAW264.7 cells preincubated for 30 mins followed by LPS-stimulation and measured after 24 hrs by Griess assay; format: functional, cell-based
Method in brief: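 RAW264.7 macrophages seeded at 50 000 cells/well and grown 24 h, then exposed to compound for 30 min at 37 °C before LPS (100 ng/mL) co-incubation for 24 h. Nitrite in supernatant measured by Griess reagent (10 min mixing), absorbance 540 nm. Compounds from 10 mM DMSO stocks; final DMSO ≤0.1%. Dexamethasone positive control. Triplicate runs; IC50 calculated.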

Caenorhabditis elegans = assay: Insecticidal activity against Caenorhabditis elegans measured at 12 […]; format: functional, organism-based
Method in brief: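 L1 C. elegans (30−40 worms/well) in S medium with E. coli OP50 and chloramphenicol, exposed to compound at 40, 20, 10, 5, 1 and 0 μg/mL diluted in filter-sterilized M-9; 3 replicates per treatment. Plates sealed, kept at 24 °C for 60 h in the dark; dead larvae counted at 12, 24, 36, 48, 60. M-9 negative control, levamisole 1 mg/mL positive control.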

Escherichia coli = assay: Antibacterial activity against Escherichia coli ATCC 25922 by microplate assay; format: functional, organism-based
HeLa = assay: Cytotoxicity against human HeLa cells measured after 7 days by MTT assay; format: functional, cell-based
Helicoverpa armigera = assay: Insecticidal activity against Helicoverpa armigera hubner measured every other day for 8 days starting from 2 days post dosing; format: functional, organism-based
Method in brief: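 Neonate H. armigera larvae fed artificial diet dosed with serial dilutions of compound (1 mg/mL in DMSO) at 200, 100, 50, 25 and 12.5 μL/well in six-well plates; three groups of three larvae, 3 replicates per treatment. Held at 25 ± 1 °C, 80% relative humidity. Dead larvae counted on days 2, 4, 6, 8. DMSO negative, azadirachtin positive, plain diet blank controls.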

Staphylococcus aureus [2] = assay: Antibacterial activity against Staphylococcus aureus ATCC 25923 by microplate assay; format: functional, organism-based

C=C1[C@@]23C(=O)O[C@H](C)[C@]24O[C@@]2(C(=C)[C@]5(C=CC(=O)OC5(C)C)C[C@@H](O)[C@]32C)[C@H](O)[C@@]1(C)OC4=O
200 µg/mL: IC50 (Helicoverpa armigera)
inactive: Activity (HepG2) | Activity (Vibrio parahaemolyticus) | Activity (Staphylococcus aureus [1]) | Activity (A549) | Activity (Vibrio alginolyticus) | Activity (Bacillus cereus) | inhibition (RAW264.7) | Activity (Escherichia coli) | Activity (HeLa) | Activity (Staphylococcus aureus [2])
9.9 µg/mL: EC50 (Caenorhabditis elegans)

C=C1[C@@]23C(=O)O[C@H](C)[C@@]2(O)C(=O)O[C@]1(C)[C@@H](O)C1=C(C)[C@]2(CCC(=O)OC2(C)C)CC[C@@]13C
100 µg/mL: IC50 (Helicoverpa armigera)
inactive: Activity (HepG2) | Activity (Vibrio parahaemolyticus) | Activity (Staphylococcus aureus [1]) | Activity (A549) | Activity (Vibrio alginolyticus) | Activity (Bacillus cereus) | inhibition (RAW264.7) | Activity (Escherichia coli) | Activity (HeLa) | Activity (Staphylococcus aureus [2])
19.5 µg/mL: EC50 (Caenorhabditis elegans)
